Experimental data: ChEMBL document CHEMBL1138547, “Synthesis, biological evaluation and 2D-QSAR analysis of benzoxazoles as antimicrobial agents” (2009)
Converted amounts (≈) assume the structure as drawn.

Tests used:
Format in all cases: functional
[1] = system: Bacillus subtilis; test: Antimicrobial activity against Bacillus subtilis ATCC 6633 after 24 hrs; settings: for MIC: Bacillus subtilis, ATCC 6633, 24 h
Method in brief: (§1)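 MIC by twofold serial dilution in Mueller-Hinton broth (MHB); MHB also used to dilute the bacterial suspension. Wells held 10^3 cfu/ml bacteria after inoculation. Controls: 80% DMSO, 20% EtOH, methanol, DMSO, PBS, organism alone and medium alone. Triplicate in each run. MIC taken as the lowest concentration completely inhibiting macroscopic growth.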

[2] = system: Staphylococcus aureus; test: Antimicrobial activity against multidrug-resistant Staphylococcus aureus after 24 hrs
Method in brief: (§2)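 Twofold serial broth dilution in Mueller-Hinton broth. MHB was used both to dilute the bacterial suspension and for the twofold compound dilutions, giving 10^3 cfu/ml bacteria per well after inoculation. Solvent, medium and organism-only wells served as controls. Each organism was run in triplicate.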

[3] = system: Escherichia coli; test: Antimicrobial activity against multidrug-resistant Escherichia coli after 24 hrs; method in brief: as §2
[4] = system: Bacillus subtilis; test: Antimicrobial activity against ceftriazone-resistant Bacillus subtilis after 24 hrs; method in brief: as §2
[5] = system: Candida albicans; test: Antimicrobial activity against multidrug-resistant Candida albicans isolates after 24 to 48 hrs
Method in brief: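 Yeast broth microdilution following CLSI M27-A, with Sabouraud dextrose medium noted for antifungal assays. Fresh cultures at McFarland 0.5 (10^6 cfu/ml) were diluted to 10^4 cfu/ml and inoculated into twofold compound dilutions. Trays were incubated at 35 °C in a humid chamber and read at 48 h, in triplicate. MIC was the lowest concentration giving complete macroscopic growth inhibition.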

[6] = system: Escherichia coli; test: Antimicrobial activity against Escherichia coli ATCC 25922 after 24 hrs; settings: ATCC 25922, 24 h; method in brief: as §1
[7] = system: Staphylococcus aureus; test: Antimicrobial activity against Staphylococcus aureus ATCC 25923 after 24 hrs; settings: ATCC 25923, 24 h; method in brief: as §2
[8] = system: Klebsiella pneumoniae; test: Antimicrobial activity against Klebsiella pneumoniae RSHM 574 after 24 hrs; settings: RSHM 574, 24 h; method in brief: as §1
[9] = system: Klebsiella pneumoniae; test: Antimicrobial activity against multidrug-resistant Klebsiella pneumoniae after 24 hrs; method in brief: as §2
[10] = system: Pseudomonas aeruginosa; test: Antimicrobial activity against Pseudomonas aeruginosa ATCC […] after 24 hrs; method in brief: as §1
[11] = system: Candida albicans; test: Antimicrobial activity against Candida albicans ATCC 10231 after 24 to 48 hrs
Method in brief: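 Twofold serial dilution following CLSI M27-A. Yeast suspension made at 10^4 cfu/ml by diluting a fresh culture at McFarland 0.5 (10^6 cfu/ml). Inoculated into the diluted compound, incubated at 35 °C in a humid chamber, read after 48 h. Triplicate in each run. MIC is the lowest concentration completely inhibiting macroscopic growth.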

Compound	log(1/C) [1]	MIC [1] [µg/mL]	MIC [2] [µg/mL]	MIC [3] [µg/mL]	MIC [4] [µg/mL]	MIC [5] [µg/mL]	MIC [6] [µg/mL]	MIC [7] [µg/mL]	MIC [8] [µg/mL]	MIC [9] [µg/mL]	MIC [10] [µg/mL]	MIC [11] [µg/mL]
Nc1ccc2nc(-c3ccc(Br)cc3)oc2c1	4.063	25 (≈ 86.5 µM)	100 (≈ 346 µM)	50 (≈ 173 µM)	25 (≈ 86.5 µM)	50 (≈ 173 µM)	50 (≈ 173 µM)	100 (≈ 346 µM)	50 (≈ 173 µM)	100 (≈ 346 µM)	50 (≈ 173 µM)	100 (≈ 346 µM)
O=[N+]([O-])c1ccc2nc(Cc3ccc(Cl)cc3)oc2c1	4.364	12.5 (≈ 43.3 µM)	100 (≈ 346 µM)	100 (≈ 346 µM)	25 (≈ 86.6 µM)	50 (≈ 173 µM)	50 (≈ 173 µM)	200 (≈ 693 µM)	50 (≈ 173 µM)	100 (≈ 346 µM)	25 (≈ 86.6 µM)	100 (≈ 346 µM)
Cc1ccc2oc(-c3ccc(Br)cc3)nc2c1	4.363	12.5 (≈ 43.4 µM)										
CCc1ccc(-c2nc3ccc(N)cc3o2)cc1	3.678	50 (≈ 210 µM)	100 (≈ 420 µM)	100 (≈ 420 µM)	100 (≈ 420 µM)	50 (≈ 210 µM)	50 (≈ 210 µM)	100 (≈ 420 µM)	50 (≈ 210 µM)	100 (≈ 420 µM)	50 (≈ 210 µM)	50 (≈ 210 µM)
C[C@@H]1[C@H](O)[C@@H](C)/C=C/C=C/C=C/C=C/C=C/C=C/C=C/[C@H](O[C@@H]2O[C@H](C)[C@@H](O)[C@H](N)[C@@H]2O)C[C@@H]2O[C@](O)(C[C@@H](O)C[C@@H](O)[C@H](O)CC[C@@H](O)C[C@@H](O)CC(=O)O[C@H]1C)C[C@H](O)[C@H]2C(=O)O [AMPHOTERICIN B]						1 (≈ 1.08 µM)						1 (≈ 1.08 µM)
Cc1ccc(Cc2nc3cc([N+](=O)[O-])ccc3o2)cc1	3.73	50 (≈ 186 µM)	50 (≈ 186 µM)	50 (≈ 186 µM)	50 (≈ 186 µM)	25 (≈ 93.2 µM)	50 (≈ 186 µM)	50 (≈ 186 µM)	50 (≈ 186 µM)	50 (≈ 186 µM)	50 (≈ 186 µM)	50 (≈ 186 µM)
O=[N+]([O-])c1ccc2oc(Cc3ccc(F)cc3)nc2c1	4.338	12.5 (≈ 45.9 µM)	100 (≈ 367 µM)	50 (≈ 184 µM)	50 (≈ 184 µM)	50 (≈ 184 µM)	50 (≈ 184 µM)	100 (≈ 367 µM)	50 (≈ 184 µM)	100 (≈ 367 µM)	25 (≈ 91.8 µM)	100 (≈ 367 µM)
CCc1ccc(-c2nc3ccc([N+](=O)[O-])cc3o2)cc1	3.73	50 (≈ 186 µM)	100 (≈ 373 µM)	100 (≈ 373 µM)	25 (≈ 93.2 µM)	100 (≈ 373 µM)	50 (≈ 186 µM)	100 (≈ 373 µM)	50 (≈ 186 µM)	100 (≈ 373 µM)	50 (≈ 186 µM)	50 (≈ 186 µM)
Cc1ccc2nc(-c3ccc(Cl)cc3Cl)oc2c1	4.046	25 (≈ 89.9 µM)										
Cc1ccc2nc(-c3ccc(Cl)cc3)oc2c1	4.29	12.5 (≈ 51.3 µM)										
O=[N+]([O-])c1ccc2nc(-c3ccccc3)oc2c1	3.983	25 (≈ 104 µM)	100 (≈ 416 µM)	25 (≈ 104 µM)	25 (≈ 104 µM)	50 (≈ 208 µM)	50 (≈ 208 µM)	200 (≈ 833 µM)	50 (≈ 208 µM)	100 (≈ 416 µM)	50 (≈ 208 µM)	100 (≈ 416 µM)
O=[N+]([O-])c1ccc2nc(-c3ccc(Br)cc3)oc2c1	4.407	12.5 (≈ 39.2 µM)	400 (≈ 1250 µM)	25 (≈ 78.3 µM)	50 (≈ 157 µM)	50 (≈ 157 µM)	50 (≈ 157 µM)	100 (≈ 313 µM)	50 (≈ 157 µM)	100 (≈ 313 µM)	50 (≈ 157 µM)	100 (≈ 313 µM)
Nc1ccc2nc(-c3ccc(F)cc3)oc2c1	3.659	50 (≈ 219 µM)	100 (≈ 438 µM)	100 (≈ 438 µM)	50 (≈ 219 µM)	50 (≈ 219 µM)	50 (≈ 219 µM)	100 (≈ 438 µM)	50 (≈ 219 µM)	100 (≈ 438 µM)	50 (≈ 219 µM)	50 (≈ 219 µM)
Cc1ccc(-c2nc3cc(C)ccc3o2)c(C)c1	3.977											
CC(C)(C)c1ccc(-c2nc3ccc(N)cc3o2)cc1	4.027	25 (≈ 93.9 µM)	100 (≈ 375 µM)	100 (≈ 375 µM)	25 (≈ 93.9 µM)	50 (≈ 188 µM)	50 (≈ 188 µM)	100 (≈ 375 µM)	50 (≈ 188 µM)	100 (≈ 375 µM)	25 (≈ 93.9 µM)	50 (≈ 188 µM)
CC1(C)S[C@@H]2[C@H](NC(=O)[C@H](N)c3ccccc3)C(=O)N2[C@H]1C(=O)O.O.O.O [AMPICILLIN TRIHYDRATE]		0.25	2	256	8		8	0.03	2	256	4100	
CC1COc2c(N3CCN(C)CC3)c(F)cc3c(=O)c(C(=O)O)cn1c23 (configuration not stated) [OFLOXACIN]		0.125 (≈ 0.346 µM)	2 (≈ 5.53 µM)	32 (≈ 88.6 µM)	32 (≈ 88.6 µM)		0.125 (≈ 0.346 µM)	0.25 (≈ 0.692 µM)	0.25 (≈ 0.692 µM)	64 (≈ 177 µM)	8 (≈ 22.1 µM)	
